# In paper PMC2900318 (Bioorganic & medicinal chemistry letters, 2009):
# pIC50: −log10 of the molar value.
# What was measured:
# human sEH [1] = target: T1, human sEH (Homo sapiens, UniProt P34913); experiment: Inhibition of human sEH, kinetic fluorescent assay; format: biochemical; conditions: for Fold better inhibitory activity against sEH: salicylic acids vs benzoic acids 14 and 15, respectively
# T1 sequence (P34913 1-555): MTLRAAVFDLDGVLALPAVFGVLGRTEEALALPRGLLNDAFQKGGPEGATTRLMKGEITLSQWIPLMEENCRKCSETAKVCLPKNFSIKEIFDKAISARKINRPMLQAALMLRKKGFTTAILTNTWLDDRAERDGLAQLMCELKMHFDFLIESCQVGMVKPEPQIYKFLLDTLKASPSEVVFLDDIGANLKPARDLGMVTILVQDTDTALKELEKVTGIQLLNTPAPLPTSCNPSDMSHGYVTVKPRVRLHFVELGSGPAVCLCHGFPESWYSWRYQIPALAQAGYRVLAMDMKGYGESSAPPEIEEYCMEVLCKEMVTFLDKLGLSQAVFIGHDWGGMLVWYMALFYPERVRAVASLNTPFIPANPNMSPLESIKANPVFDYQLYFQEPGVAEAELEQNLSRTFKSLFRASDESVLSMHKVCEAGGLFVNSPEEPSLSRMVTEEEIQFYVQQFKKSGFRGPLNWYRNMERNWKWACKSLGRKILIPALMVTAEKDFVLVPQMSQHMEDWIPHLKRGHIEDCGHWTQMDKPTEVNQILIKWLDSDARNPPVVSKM
# Chemical stability = format: physicochemical; conditions: 40 mM NaOH; 22 °C
# In short: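 The test compound was incubated in alkaline solution (40 mM NaOH) at 22 °C. Hydrolysis was followed over time as conversion to the corresponding phenol.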
# [2] = In vitro stability with human liver S9 incubation with or without NADPH; format: in vitro ADME; conditions: for Parent compound remaining after the reaction / Level of the corresponding acid metabolite: human hepatic S9, 60 min; for Parent compound remaining after the reaction: with or without NADPH; for Level of the corresponding acid metabolite: metabolites 15 and 27, respectively
# [3] = Octanol/buffer partition, experimental logP; format: physicochemical; conditions: for Concentration in buffer: 0.1 M sodium phosphate buffer (pH 7.4) vs buffer saturated 1-octanol; for Concentration in octanol: buffer saturated 1-octanol vs 0.1 M sodium phosphate buffer (pH 7.4)
# Solubility in water = format: physicochemical
# [4] = Blood levels after oral administration to dog; format: in vivo; conditions: oral gavage 0.3 mg/kg in tri-olein rich oil
# In short: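 Dogs received the test compound as a single oral gavage dose of 0.3 mg/kg in tri-olein rich oil. Blood concentrations were followed over time to give concentration–time profiles.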
# COX-1 = target: T2, COX-1 (Ovis aries, UniProt P05979); experiment: COX-1 fluorescent inhibitor screening assay kit; format: biochemical; conditions: at 10 μM
# T2 sequence (P05979 25-600): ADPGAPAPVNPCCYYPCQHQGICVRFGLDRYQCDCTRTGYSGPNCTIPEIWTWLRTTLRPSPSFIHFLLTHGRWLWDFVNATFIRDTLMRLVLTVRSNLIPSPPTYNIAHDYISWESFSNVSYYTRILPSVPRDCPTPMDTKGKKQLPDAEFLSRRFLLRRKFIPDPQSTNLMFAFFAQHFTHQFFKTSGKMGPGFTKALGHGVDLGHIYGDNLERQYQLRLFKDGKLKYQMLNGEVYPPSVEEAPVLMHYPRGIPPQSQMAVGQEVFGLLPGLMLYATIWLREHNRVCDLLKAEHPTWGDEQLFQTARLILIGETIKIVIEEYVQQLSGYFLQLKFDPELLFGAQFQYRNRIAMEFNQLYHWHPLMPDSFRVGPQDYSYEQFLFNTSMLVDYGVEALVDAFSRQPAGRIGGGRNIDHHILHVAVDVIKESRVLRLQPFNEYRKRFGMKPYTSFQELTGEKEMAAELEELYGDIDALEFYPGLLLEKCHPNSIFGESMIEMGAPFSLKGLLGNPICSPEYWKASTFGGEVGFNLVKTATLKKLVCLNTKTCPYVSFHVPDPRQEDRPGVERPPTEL
# COX-2 = target: T3, COX-2 (Homo sapiens, UniProt P35354); experiment: COX-2 fluorescent inhibitor screening assay kit; format: biochemical; conditions: at 10 μM
# T3 sequence (P35354 18-604): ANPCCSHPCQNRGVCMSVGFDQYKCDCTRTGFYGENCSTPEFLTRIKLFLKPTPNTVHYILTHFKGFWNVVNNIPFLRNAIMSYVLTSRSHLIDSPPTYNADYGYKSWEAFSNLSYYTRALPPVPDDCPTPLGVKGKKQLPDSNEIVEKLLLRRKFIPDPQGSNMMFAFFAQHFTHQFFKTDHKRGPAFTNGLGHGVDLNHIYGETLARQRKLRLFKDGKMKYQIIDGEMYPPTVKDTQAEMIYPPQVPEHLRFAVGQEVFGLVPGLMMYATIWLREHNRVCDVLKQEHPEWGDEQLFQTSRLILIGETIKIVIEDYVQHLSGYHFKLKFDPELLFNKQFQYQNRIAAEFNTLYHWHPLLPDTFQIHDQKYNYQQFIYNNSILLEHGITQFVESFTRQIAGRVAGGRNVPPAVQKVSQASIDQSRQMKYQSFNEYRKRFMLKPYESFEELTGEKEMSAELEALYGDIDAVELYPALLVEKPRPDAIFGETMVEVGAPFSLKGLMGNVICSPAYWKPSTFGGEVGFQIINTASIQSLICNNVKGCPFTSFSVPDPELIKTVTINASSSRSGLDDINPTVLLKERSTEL
# human sEH [5] = target: T1, human sEH; conditions: statement in words; cited from earlier work
structure (smiles),measurement,setting,value
O=C(Nc1ccccc1O)NC12CC3CC(CC(C3)C1)C2 [Compound 2],Fold reduction of inhibitory potency against human sEH,"human sEH [1]; ortho hydroxy vs non-functionalized compound 1 / meta, para isomers",roughly 10 fold
CC(=O)Oc1ccc(NC(=O)NC23CC4CC(CC(C4)C2)C3)cc1 [Compound 10],Time to complete conversion to the corresponding phenol 4,Chemical stability,less than 15 min
same,Hydrolysis to the corresponding phenol 4,"[2]; human hepatic S9, in an hour",hydrolyzed completely
O=C(Nc1ccc(OC(=O)c2ccccc2)cc1)NC12CC3CC(CC(C3)C1)C2 [Compound 11],Time to complete conversion to the corresponding phenol 4,Chemical stability,less than 15 min
same,Parent compound remaining after the reaction,[2],30%
COC(=O)c1ccc(NC(=O)NC23CC4CC(CC(C4)C2)C3)cc1 [Compound 13],Concentration in buffer,[3],<0.3 µM
same,Concentration in octanol,[3],2445 µM
same,Parent compound remaining after the reaction,[2],≥ 90%
same,Level of the corresponding acid metabolite,[2],below the limit of detection
O=C(Nc1ccc(C(=O)O)cc1)NC12CC3CC(CC(C3)C1)C2 [Compound 15],Fold less active towards sEH,human sEH [1]; vs un-substituted phenyl 1 or the corresponding ester 13,83 fold
O=C(Nc1cccc(C(=O)N2CCC(N3CCOCC3)CC2)c1)NC12CC3CC(CC(C3)C1)C2 [Compound 17],solubility,"Solubility in water; sodium phosphate buffer, pH 7.4",10000 µg/mL
same,Concentration in octanol,[3],2720 µM
O=C(Nc1ccc(O)c(C(=O)O)c1)NC12CC3CC(CC(C3)C1)C2 [Compound 25],Fold better inhibitory activity against sEH,human sEH [1],3 fold
COC(=O)c1cc(NC(=O)NC23CC4CC(CC(C4)C2)C3)ccc1O [Compound 26],Fold increase in metabolic stability,"[2]; human liver S9, compared to 12",10 fold
O=C(Nc1ccc(C(=O)O)c(O)c1)NC12CC3CC(CC(C3)C1)C2 [Compound 27],Blood concentration,[4],no 27 was detected
same,Fold more soluble in water,Solubility in water; compared to 17 (so in the source),20 fold
same,Concentration in buffer,[3],39 µM
same,Concentration in octanol,[3],1641 µM
same,Fold better inhibitory activity against sEH,human sEH [1],20 fold
COC(=O)c1ccc(NC(=O)NC23CC4CC(CC(C4)C2)C3)cc1O [Compound 28],Blood concentration,[4],higher than that of the classical sEH inhibitor AUDA
same,Concentration in buffer,[3],<0.3 µM
same,Concentration in octanol,[3],3886 µM
same,Inhibition of COX-1,COX-1,not able to show any inhibition
same,Parent compound remaining after the reaction,[2],≥ 90%
same,Level of the corresponding acid metabolite,[2],below the limit of detection
same,pIC50,human sEH [1],~8.52
same,Inhibition of COX-2,COX-2,not able to show any inhibition
"O=C(NC12CC3CC(CC(C3)C1)C2)NC12CC3CC(CC(C3)C1)C2 [N,N′-bisadamantyl urea]",Inhibition towards sEH,human sEH [5],strong inhibition
